According to the M2OR odorant receptor database:

How the values were obtained:
Details in all cases: stereoisomer not certain
[1] = tested on: O14A2 I133V
Method in brief: (§1)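 Whether a receptor–molecule pair is responsive (active) rests on the original authors' judgment that its measured signal was statistically different from baseline. Pairs without that judgment are non-responsive (inactive). Sources used varied assay methods, commonly transient luciferase assays in mammalian cell lines.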

[2] = tested on: O14CZ
Chain of O14CZ (as listed by the source): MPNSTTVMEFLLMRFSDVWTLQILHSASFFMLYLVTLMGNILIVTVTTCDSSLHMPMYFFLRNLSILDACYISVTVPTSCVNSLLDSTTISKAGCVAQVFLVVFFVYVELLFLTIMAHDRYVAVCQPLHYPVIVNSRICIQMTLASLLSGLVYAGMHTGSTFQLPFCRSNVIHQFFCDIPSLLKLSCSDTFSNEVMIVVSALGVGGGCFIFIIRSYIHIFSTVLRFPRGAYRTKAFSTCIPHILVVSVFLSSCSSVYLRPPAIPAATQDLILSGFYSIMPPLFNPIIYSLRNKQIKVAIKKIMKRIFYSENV
Method in brief: as §1

[3] = tested on: O14I1 V36A D50N Y216C
Method in brief: as §1

[4] = tested on: O14J1 N3Y
Chain of O14J1 N3Y (as listed by the source): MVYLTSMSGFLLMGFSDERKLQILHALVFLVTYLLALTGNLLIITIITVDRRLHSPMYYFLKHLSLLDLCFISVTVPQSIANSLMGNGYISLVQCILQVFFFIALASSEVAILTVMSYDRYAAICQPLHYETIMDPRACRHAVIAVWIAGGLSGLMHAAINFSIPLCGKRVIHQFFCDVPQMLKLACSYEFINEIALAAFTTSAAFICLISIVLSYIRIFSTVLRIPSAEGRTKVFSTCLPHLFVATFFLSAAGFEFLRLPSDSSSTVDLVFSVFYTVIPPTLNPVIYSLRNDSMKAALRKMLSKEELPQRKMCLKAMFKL
Method in brief: as §1

[5] = tested on: O14K1 D119Y
Chain of O14K1 D119Y (as listed by the source, stated change not applied): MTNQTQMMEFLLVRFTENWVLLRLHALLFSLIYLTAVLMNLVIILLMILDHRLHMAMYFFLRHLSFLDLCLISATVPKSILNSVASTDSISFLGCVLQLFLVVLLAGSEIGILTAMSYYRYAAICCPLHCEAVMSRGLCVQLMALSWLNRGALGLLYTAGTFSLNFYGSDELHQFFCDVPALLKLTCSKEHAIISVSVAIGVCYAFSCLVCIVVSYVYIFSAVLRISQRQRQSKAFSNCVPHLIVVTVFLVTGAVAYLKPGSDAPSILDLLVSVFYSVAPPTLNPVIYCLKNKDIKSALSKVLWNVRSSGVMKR
Method in brief: as §1

[6] = tested on: O2A25
Chain of O2A25 (as listed by the source): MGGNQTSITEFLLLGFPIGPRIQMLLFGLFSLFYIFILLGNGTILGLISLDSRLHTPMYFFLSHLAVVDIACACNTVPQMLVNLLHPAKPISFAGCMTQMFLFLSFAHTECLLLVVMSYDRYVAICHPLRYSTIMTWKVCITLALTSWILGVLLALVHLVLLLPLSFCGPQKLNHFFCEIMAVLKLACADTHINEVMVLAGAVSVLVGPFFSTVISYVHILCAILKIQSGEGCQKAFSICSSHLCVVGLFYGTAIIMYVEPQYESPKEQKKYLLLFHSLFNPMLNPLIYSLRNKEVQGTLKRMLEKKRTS
Method in brief: as §1

[7] = tested on: O2AE1
Chain of O2AE1 (as listed by the source): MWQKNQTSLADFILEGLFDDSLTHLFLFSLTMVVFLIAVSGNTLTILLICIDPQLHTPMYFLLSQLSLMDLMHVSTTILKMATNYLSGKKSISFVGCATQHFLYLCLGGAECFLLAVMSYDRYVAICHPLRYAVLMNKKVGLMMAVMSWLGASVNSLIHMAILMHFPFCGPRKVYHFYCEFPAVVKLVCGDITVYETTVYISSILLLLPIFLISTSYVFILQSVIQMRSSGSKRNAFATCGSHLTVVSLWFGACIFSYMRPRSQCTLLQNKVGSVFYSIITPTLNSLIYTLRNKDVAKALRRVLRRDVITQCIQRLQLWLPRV
Method in brief: as §1

[8] = tested on: O2AJ1
Chain of O2AJ1 (as listed by the source): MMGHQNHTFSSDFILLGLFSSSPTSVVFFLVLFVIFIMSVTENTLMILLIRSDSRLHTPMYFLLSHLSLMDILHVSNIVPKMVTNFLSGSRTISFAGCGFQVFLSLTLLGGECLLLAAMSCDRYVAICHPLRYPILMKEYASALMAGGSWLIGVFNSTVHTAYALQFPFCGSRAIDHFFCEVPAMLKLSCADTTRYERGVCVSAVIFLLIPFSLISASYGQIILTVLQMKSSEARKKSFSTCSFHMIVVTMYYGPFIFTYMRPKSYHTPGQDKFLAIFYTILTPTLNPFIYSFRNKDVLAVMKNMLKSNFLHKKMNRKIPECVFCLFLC
Method in brief: as §1

[9] = tested on: T1, O1440
T1 sequence (whole entry): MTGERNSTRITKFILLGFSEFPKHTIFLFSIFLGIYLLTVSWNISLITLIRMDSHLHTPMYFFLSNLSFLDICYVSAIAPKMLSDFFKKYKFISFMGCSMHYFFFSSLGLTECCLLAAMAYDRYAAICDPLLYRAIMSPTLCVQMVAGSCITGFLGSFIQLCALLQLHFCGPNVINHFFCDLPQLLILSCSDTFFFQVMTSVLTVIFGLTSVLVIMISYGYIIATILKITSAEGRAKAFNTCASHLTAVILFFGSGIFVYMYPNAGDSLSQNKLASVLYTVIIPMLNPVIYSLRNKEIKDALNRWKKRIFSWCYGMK
Method in brief: as §1

[10] = tested on: T2, O1440; remark: listed apart in the source
T2 sequence (whole entry): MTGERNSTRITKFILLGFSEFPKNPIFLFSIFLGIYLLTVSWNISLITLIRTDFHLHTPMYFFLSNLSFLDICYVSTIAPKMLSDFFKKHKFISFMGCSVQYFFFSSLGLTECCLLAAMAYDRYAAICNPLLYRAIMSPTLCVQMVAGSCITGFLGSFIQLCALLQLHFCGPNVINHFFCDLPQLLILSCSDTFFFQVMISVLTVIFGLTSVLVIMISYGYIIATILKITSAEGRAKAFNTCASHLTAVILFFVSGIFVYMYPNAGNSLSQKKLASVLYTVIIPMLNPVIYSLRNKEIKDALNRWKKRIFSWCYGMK
Method in brief: as §1
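Also: active if original authors judged signal statistically different from baseline.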

Chain of O14A2 I133V (as listed by the source, stated change not applied): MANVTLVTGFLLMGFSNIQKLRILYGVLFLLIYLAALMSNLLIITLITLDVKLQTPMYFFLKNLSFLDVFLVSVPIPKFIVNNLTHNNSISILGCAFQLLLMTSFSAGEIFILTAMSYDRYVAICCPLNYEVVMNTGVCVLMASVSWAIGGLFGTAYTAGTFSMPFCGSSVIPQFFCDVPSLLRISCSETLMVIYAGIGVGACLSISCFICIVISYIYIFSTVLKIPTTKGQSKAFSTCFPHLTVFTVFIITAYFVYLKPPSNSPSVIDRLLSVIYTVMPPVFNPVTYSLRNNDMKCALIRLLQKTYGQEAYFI

## C=CCOC(=O)Cc1ccccc1
[1]
  odorant receptor agonist call: inactive
[2]
  odorant receptor agonist call: inactive
[3]
  odorant receptor agonist call: inactive
[4]
  odorant receptor agonist call: inactive
[5]
  odorant receptor agonist call: inactive
[6]
  odorant receptor agonist call: inactive
[7]
  odorant receptor agonist call: inactive
[8]
  odorant receptor agonist call: inactive

## Cc1c([N+](=O)[O-])c(C)c([N+](=O)[O-])c(C(C)(C)C)c1[N+](=O)[O-]
[9]
  odorant receptor agonist call: inactive
[10]
  odorant receptor agonist call: active

## CC(=O)c1cc(C(C)(C)C)cc2c1CCC2(C)C
[9]
  odorant receptor agonist call: inactive
[10]
  odorant receptor agonist call: inactive

## CC(=O)c1cc2c(cc1C)C(C)(C)C(C)CC2(C)C (centres undefined)
[9]
  odorant receptor agonist call: active
[10]
  odorant receptor agonist call: active
